Compound activity (PubChem)
NRP1-CendR mod: NRP-1/CendR interaction modulation; O14786; FAM-RPARPAR peptide binding to NRP-1, fluorescence polarization; inhibition, % at 25 µM; actives 0.85% (n = 360,000); AID 602438;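 active = inhibition or corrected inhibition above about 18%, plus a signal ratio from 0.5 to 1.5, limit read from the data, passing the limit was not always enough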
DDE Tn6 FP inh: disrupts Tn6 cyclic peptide binding to fibrin D-Dimer-E complex. P02675. Fibrin DD(E) TRITC-Tn6 fluorescence polarization displacement. inhibition, % at 8.3 µM. actives 0.21% (n = 370,000);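 active = inhibition above a per-campaign cutoff: mean of compounds within control limits plus 3 SD, cut at about 15% in these data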;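 note: 0% = median of all compound wells on the plate and 100% = blocking peptide control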
Target sequence (P02675 whole entry, looked up): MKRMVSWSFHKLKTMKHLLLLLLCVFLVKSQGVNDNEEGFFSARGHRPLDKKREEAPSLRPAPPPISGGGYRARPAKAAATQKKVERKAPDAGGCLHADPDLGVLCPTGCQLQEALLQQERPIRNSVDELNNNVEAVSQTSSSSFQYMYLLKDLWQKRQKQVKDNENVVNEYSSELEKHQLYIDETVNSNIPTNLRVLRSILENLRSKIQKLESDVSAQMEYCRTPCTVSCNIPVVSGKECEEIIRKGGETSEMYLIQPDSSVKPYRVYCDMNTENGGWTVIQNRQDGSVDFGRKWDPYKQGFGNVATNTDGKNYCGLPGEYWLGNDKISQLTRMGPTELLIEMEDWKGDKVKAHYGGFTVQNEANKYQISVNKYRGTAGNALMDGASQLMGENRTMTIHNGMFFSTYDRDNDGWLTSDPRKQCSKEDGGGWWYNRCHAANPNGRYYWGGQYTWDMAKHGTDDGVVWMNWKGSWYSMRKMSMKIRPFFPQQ
PLCg1 inh: PLC-gamma1 (human) inhibition, primary screen | purified PLC-gamma1, fluorogenic substrate, fluorescence | inhibition, % at 12.2 µM | actives 0.84% (n = 370,000) | AID 720700; in the data active = inhibition above about 9.5%
DDE Tn7 FP inh: DD(E)-Tn7 binding inhibition, primary FP screen; P02675; actives 0.13% (n = 370,000); FP displacement of FITC-Tn7 peptide from fibrin DD(E); 0% = median of compound wells per plate; inhibition, % at 8.3 µM;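 active = inhibition above the mean of compounds falling within the control limits plus 3 SD of them, cut at about 14% in these data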;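 note: 0% = plate median of compound wells and 100% = 10 µM Aha-Tn7 peptide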
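Assay system: Human fibrin DD(E) protein | Medium: Tris buffer with calcium and detergent, pH 7.8 | Reagent: 0.1 µM fluorescent Tn7 | Compound dosing: Single point at 8.3 µM | Times: 10 min preincubation, 3 h with tracer, room temperature | Detection: Fluorescence polarization of the labelled Tn7 tracer | Controls: Aha-Tn7 high control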
proKLK7 act: proKLK7 (human) activation, primary screen; activation, % at 7 µM; purified proKLK7, EDANS-DABCYL substrate fluorescence; 100% is mature enzyme control, 0% vehicle; actives 0.9% (n = 370,000);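 active = activation above the mean of all tested compounds plus 3 SD, computed per campaign excluding outliers beyond control limits, cut at about 13% in these data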
PLCb3 inh: inhibitors of human phospholipase C beta3; Q01970; Purified PLC-beta3, fluorogenic substrate, fluorescence; inhibition, % at 12.2 µM; actives 0.18% (n = 370,000); AID 720704; in the data active = inhibition above about 11%;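 note: 0% = median of compound wells on plate and 100% = full blocker control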
KLK7 act conf: confirmation of human kallikrein-7 zymogen activators; shares compounds with proKLK7 act; purified proKLK7, EDANS-DABCYL substrate fluorescence; scaled: vehicle 0, mature enzyme 100; activation, % at 7 µM; actives 68% (n = 3,200); AID 686949;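 active = activation, as change over the incubation, above the mean of all tested compounds plus 3 SD, cut at about 13% in these data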
EDANS interfere: optically interferes with EDANS-DABCYL signal, flagging KLK7 hits. shares compounds with proKLK7 act. EDANS-DABCYL substrate fluorescence interference, no enzyme, 4 h; solvent 0%, active enzyme control 100%. activation, % at 7 µM. actives 80% (n = 3,200). AID 686952;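 active = activation above the all-compound mean plus 3 SD, ignoring values outside control-based bounds, cut at about 4.8% in these data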;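 note: value is the 4 h activation minus the activation read at time zero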
K7 EDANS ctr: counter-screen for kallikrein-7 activators: EDANS-DABCYL interference, dose response. AID 720493. EDANS-DABCYL peptide fluorescence interference, no enzyme. EC50, µM. actives 20% (n = 250). shares compounds with proKLK7 act;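 active = compounds that raise the fluorescence signal in this interference counterscreen, with EC50 at or below 10 µM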;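 note: intact quenched peptide substrate alone read at 355 nm excitation and 520 nm emission; signal is fluorescence gain from T0 to T4 after four hours at room temperature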
An asterisk follows results filed as active; i = inactive; · = not tested or not shown. The list is not random: actives were taken first. Their share in the collection is about 3%.

SMILES	NRP1-CendR mod	DDE Tn6 FP inh	PLCg1 inh	DDE Tn7 FP inh	proKLK7 act	PLCb3 inh	KLK7 act conf	EDANS interfere	others
COc1cccc2c1[C@H](/C=C/c1ccccc1)[C@@H]([C@H](O)CO)OC2	·	-6	1	3	0	2	·	·
COc1cccc(CN2C(=O)c3cccc(N)c3C2=O)c1	-14	-5	i	-5	15*	i	76*	79*
COc1ccc(CNC(=O)OC2CC3CC2[C@H]2CCCCN2C3)cc1 (stereo partly specified)	·	-1	-1	0	0	-2	·	·
CN(C)/C=N/c1nc2nccc(-c3cccnc3)n2n1	4	-2	-292	8	13*	-384	65*	62*
COc1ccc(C#CCN(Cc2ccc(OC)cc2OC)C(N)=NC(=O)CCc2ccccc2)cc1	·	-4	-3	1	-1	-6	·	·
Nc1nc(OCc2ccccc2)c2[nH]cnc2n1	-4	-4	2	-8	0	-1	·	·
Cc1c(C)c2cc(Cl)c(O)c(CN3CCN(C)CC3)c2oc1=O	7	-1	i	-4	76*	i	64*	69*
COc1ccccc1N1C(=O)C2C(C(=O)c3ccccc3)=NN(c3ccc(Br)cc3)C2C1=O (stereo unspecified)	-47	4	-67	8	18*	-105	-226	-164
COc1ccccc1N1CCN(S(=O)(=O)c2ccc3c(c2)CCC(=O)N3)CC1	·	0	1	5	0	0	·	·
Cc1ccc(C(=O)N2CCc3cc4c(cc3C2C)OCCCO4)cc1 (stereo unspecified)	7	4	-56	5	13*	-88	6	6.7*
NC(=O)c1ccc(C(F)(F)F)cn1	-2	-9	-1	3	0	-3	·	·
Cc1ccc(-c2nc3ncccn3c2NC(=O)C2CC2)cc1	6	11	i	6	17*	i	32*	45*
C[C@H]1[C@H](c2ccccc2)OC(O)([C@H](Cc2ccccc2)NC(=O)OC(C)(C)C)CN1C (stereo partly specified)	·	-3	2	-5	·	-22	·	·
COC(=O)CCCn1cc(CN2CC=CS2(=O)=O)nn1	·	-1	-2	2	0	0	·	·
COc1cc2c(cc1OC)C1CCN3C(=O)CCC3N1CC2 (stereo unspecified)	5	1	-231	0	20*	-264	24*	19*	K7 EDANS ctr=i
CCc1cc(=O)oc2c3c(cc(OCC(=O)NCc4cccnc4)c12)OC(C)(C)CC3	-7	-3	i	-11	18*	i	-70	-19
Cc1ccc(S(=O)(=O)CCC(=O)Oc2ccc3c(C)cc(=O)oc3c2)cc1	18	1	i	4	24*	i	123*	109*
COc1ccc(-c2cc(=O)c3ccc(O)cc3o2)cc1OC	-4	-7	i	0	121*	i	42*	46*
COC(=O)c1cc(NC(=O)CC2SCCNC2=O)cc(C(=O)OC)c1 (stereo unspecified)	-13	-1	2	4	0	2	·	·
O=C(CSc1nc2nc(-c3cccs3)cc(C(F)(F)F)c2c(=O)[nH]1)NCc1ccco1	-47	-4	-308	-2	16*	-424	-34	-23
COc1ccc(CSc2nnc(SCC(=O)Nc3ccccc3-c3ccccc3)s2)cc1	·	-1	-2	-1	0	-2	·	·
COC(=O)C1=C(C)N(CCCC(=O)O)C(=O)NC1c1cc2c(cc1[N+](=O)[O-])OCO2 (stereo unspecified)	6	-8	-62	-6	13*	-106	13*	14*
COC(CNC(=O)[C@H](Cc1ccccc1)NC(C)(C)C(=O)NC1CCCCC1)OC	·	-6	-2	-1	·	0	·	·
c1csc(CNc2nc(Oc3ccncc3)c3sccc3n2)c1	3	-6	i	1	17*	i	5	12*
Cc1[nH]c2ccccc2c1CCCO	·	5	-120	2	2	-149	·	·
SMILES	NRP1-CendR mod	DDE Tn6 FP inh	PLCg1 inh	DDE Tn7 FP inh	proKLK7 act	PLCb3 inh	KLK7 act conf	EDANS interfere	others
N=c1c(C(=O)NCc2ccc(F)cc2)cc2c(=O)n3ccccc3nc2n1Cc1cccnc1	-12	7	-401	1	26*	i	-6	-8
COc1cc2cc(C(=O)N3CCN(Cc4ccc5c(c4)OCO5)CC3)c(=O)oc2cc1OC	-11	-4	i	3	61*	i	68*	73*
CCCCCc1ccc(NC(=O)OCCCN2CCC3(CCC(c4ccccc4)CC3)C2=O)cc1 (stereo unspecified)	·	4	-2	3	0	4	·	·
Cc1cc(=O)oc2cc(NC(=O)c3ccccc3C(=O)O)ccc12	-15	-5	i	-3	54*	i	14*	16*
Cn1c2ccccc2c(=O)c2cc(NCCCN3CCOCC3)ccc21	-6	-2	i	1	75*	i	70*	76*
COc1ccc(-c2csc(NC(=O)c3ccc(S(=O)(=O)N4CCc5ccccc5C4)cc3)n2)c(OC)c1	1	-3	-34	-2	55*	-41	59*	79*
CCOC(=O)C1=C(C)OC(N)=C(C#N)C1c1cc2c(cc1[N+](=O)[O-])OCO2 (stereo unspecified)	-2	-4	-286	-3	29*	-284	15*	15*
CCN(CC)c1ccc2c(C)cc(=O)oc2c1	-20	3	i	-4	27*	i	17*	26*
O=C(COC(=O)c1cc(Br)ccc1O)NNC(=O)c1cccs1	-10	0	-5	2	25*	-10	21*	24*
CC(C)(C)N(Cc1cn(Cc2ccccc2)nn1)S(=O)(=O)c1ccc(N2CCCCC2)cc1Br	·	-4	-5	1	1	-9	·	·
O=C(OCCN1CCN(C2CN(Cc3cn(Cc4ccccc4Cl)nn3)S(=O)(=O)C2)CC1)c1cc2ccccc2o1 (stereo unspecified)	·	-1	-1	4	0	-1	·	·
